The source made the active and inactive calls. No cut-off for these calls is given here.
What was measured:
Format in all cases: functional
SN12C = assay: Cytotoxicity against human SN12C cells after 2 days by sulforhodamine B assay; conditions: 48 h
Procedure, shortened: (§1)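 NCI60 multi-dose screen, 59 human tumour lines available. Cells exposed to compound across a 5-log mol/L concentration range for 2 days, then fixed and stained with sulphorhodamine B, optical density read. Growth inhibition calculated against time-zero control and untreated cells. GI50 derived from the dose series, average of two replicates.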

SK-OV-3 = assay: Cytotoxicity against human SKOV3 cells after 2 days by sulforhodamine B assay; conditions: SK-OV-3, 48 h; procedure, shortened: as §1
OVCAR-8 = assay: Cytotoxicity against human OVCAR8 cells after 2 days by sulforhodamine B assay; conditions: OVCAR-8, 48 h; procedure, shortened: as §1
OVCAR-5 = assay: Cytotoxicity against human OVCAR5 cells after 2 days by sulforhodamine B assay; conditions: OVCAR-5, 48 h; procedure, shortened: as §1
OVCAR-4 = assay: Cytotoxicity against human OVCAR4 cells after 2 days by sulforhodamine B assay; procedure, shortened: as §1
OVCAR-3 = assay: Cytotoxicity against human OVCAR3 cells after 2 days by sulforhodamine B assay; conditions: OVCAR-3, 48 h; procedure, shortened: as §1
UACC-62 = assay: Cytotoxicity against human UACC62 cells after 2 days by sulforhodamine B assay; conditions: UACC-62, 48 h
Procedure, shortened: (§2)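 NCI DTP NCI60 multi-dose screen (59 human tumour lines available). Cells exposed to compound over a 5-log mol/L concentration range for 2 days, then fixed and stained with sulphorhodamine B, with optical density read. Growth inhibition calculated relative to time-zero cells and untreated cells, giving GI50 (half-maximal growth inhibition concentration). Average of two replicates.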

UACC-257 = assay: Cytotoxicity against human UACC257 cells after 2 days by sulforhodamine B assay; conditions: UACC-257, 48 h; procedure, shortened: as §2
SK-MEL-5 = assay: Cytotoxicity against human SK-MEL-5 cells after 2 days by sulforhodamine B assay; conditions: SK-MEL-5, 48 h; procedure, shortened: as §1
SK-MEL-28 = assay: Cytotoxicity against human SK-MEL-28 cells after 2 days by sulforhodamine B assay; conditions: SK-MEL-28, 48 h; procedure, shortened: as §1
MDA-MB-435 = assay: Cytotoxicity against human MDA-MB-435 cells after 2 days by sulforhodamine B assay; conditions: MDA-MB-435, 48 h; procedure, shortened: as §1
SK-MEL-2 = assay: Cytotoxicity against human SK-MEL-2 cells after 2 days by sulforhodamine B assay; conditions: SK-MEL-2, 48 h; procedure, shortened: as §1
M14 = assay: Cytotoxicity against human M14 cells after 2 days by sulforhodamine B assay; conditions: M14, 48 h; procedure, shortened: as §1
LOX IMVI = assay: Cytotoxicity against human LOXIMVI cells after 2 days by sulforhodamine B assay; conditions: 48 h; procedure, shortened: as §1
SF-295 = assay: Cytotoxicity against human SF295 cells after 2 days by sulforhodamine B assay; conditions: SF-295, 48 h; procedure, shortened: as §1
KM12 = assay: Cytotoxicity against human KM12 cells after 2 days by sulforhodamine B assay; conditions: KM12, 48 h; procedure, shortened: as §1
HCT-15 = assay: Cytotoxicity against human HCT15 cells after 2 days by sulforhodamine B assay; conditions: HCT-15, 48 h; procedure, shortened: as §1
HCT-116 = assay: Cytotoxicity against human HCT116 cells after 2 days by sulforhodamine B assay; conditions: HCT-116, 48 h; procedure, shortened: as §1
NCI-H460 = assay: Cytotoxicity against human NCI-H460 cells after 2 days by sulforhodamine B assay; conditions: NCI-H460, 48 h; procedure, shortened: as §1
NCI-H322M = assay: Cytotoxicity against human NCI-H322M cells after 2 days by sulforhodamine B assay; conditions: 48 h; procedure, shortened: as §1
NCI-H226 = assay: Cytotoxicity against human NCI-H226 cells after 2 days by sulforhodamine B assay; conditions: NCI-H226, 48 h; procedure, shortened: as §1
NCI-H23 = assay: Cytotoxicity against human NCI-H23 cells after 2 days by sulforhodamine B assay; conditions: NCI-H23, 48 h; procedure, shortened: as §1
HOP-62 = assay: Cytotoxicity against human HOP62 cells after 2 days by sulforhodamine B assay; conditions: HOP-62, 48 h; procedure, shortened: as §1
SR = assay: Cytotoxicity against human SR cells after 2 days by sulforhodamine B assay; conditions: 48 h; procedure, shortened: as §2
K562 = assay: Cytotoxicity against human K562 cells after 2 days by sulforhodamine B assay; conditions: K562, 48 h; procedure, shortened: as §1
HL-60(TB) = assay: Cytotoxicity against human HL-60(TB) cells after 2 days by sulforhodamine B assay; conditions: HL-60, 48 h
Procedure, shortened: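 NCI60 multi-dose screen: cells exposed to compound over a 5-log mol/L concentration range for 2 days, then fixed and stained with sulphorhodamine B and optical density read. Growth inhibition calculated relative to time-zero control and untreated cells; GI50 reported as average of two replicates.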

CCRF-CEM = assay: Cytotoxicity against human CCRF-CEM cells after 2 days by sulforhodamine B assay; conditions: 48 h; procedure, shortened: as §1
BT-549 = assay: Cytotoxicity against human BT549 cells after 2 days by sulforhodamine B assay; conditions: BT-549, 48 h; procedure, shortened: as §1
MCF7 = assay: Cytotoxicity against human MCF7 cells after 2 days by sulforhodamine B assay; conditions: MCF7, 48 h; procedure, shortened: as §1
UO-31 = assay: Cytotoxicity against human UO31 cells after 2 days by sulforhodamine B assay; conditions: UO-31, 48 h; procedure, shortened: as §2
[1] = read-out: LC50 (the source's name)

For CC/C(=C(/c1ccc(OCCN(C)C)cc1)c1ccc(OC(=O)CCCCCCCCC(=O)C2=C(C)/C(=C/c3[nH]c(-c4ccc[nH]4)cc3OC)N=C2C)cc1)c1ccccc1, the GI50 (SN12C) was 7.59 µM, the TGI (SN12C) was greater than 100 µM and the CC50 (SN12C; [1]) was greater than 100 µM. For the same molecule, the GI50 (SK-OV-3) was greater than 100 µM, the LC50 (concentration killing 50% of starting cells) (SK-OV-3) was greater than 100 µM and the TGI (SK-OV-3) was greater than 100 µM. It also gave a GI50 (OVCAR-8) of 9.12 µM, an LC50 (OVCAR-8) greater than 100 µM and a TGI (OVCAR-8) greater than 100 µM. The GI50 (OVCAR-5) was greater than 100 µM, the LC50 (OVCAR-5) was greater than 100 µM and the TGI (OVCAR-5) was greater than 100 µM. The Activity (OVCAR-4) was “inactive”, the LC50 (concentration killing 50% of cells) (OVCAR-4; OVCAR-4, 48 h) was greater than 100 µM and the TGI (OVCAR-4; OVCAR-4, 48 h) was greater than 100 µM. It also gave a GI50 (OVCAR-3) of 11 µM, an LC50 (OVCAR-3) greater than 100 µM and a TGI (OVCAR-3) greater than 100 µM. For the same molecule, the GI50 (UACC-62) was 3.39 µM, the TGI (UACC-62) was 18.2 µM and the CC50 (UACC-62; [1]) was greater than 100 µM. The GI50 (UACC-257) was 63.1 µM, the TGI (UACC-257) was greater than 100 µM and the CC50 (UACC-257; [1]) was greater than 100 µM. The GI50 (SK-MEL-5) was 1.62 µM, the LC50 (concentration killing 50% of cells) (SK-MEL-5) was 6.46 µM and the TGI (SK-MEL-5) was 3.24 µM. For the same molecule, the GI50 (SK-MEL-28) was 43.6 µM, the LC50 (SK-MEL-28) was greater than 100 µM and the TGI (SK-MEL-28) was greater than 100 µM. The GI50 (MDA-MB-435) was 4.57 µM, the TGI (MDA-MB-435) was greater than 100 µM and the CC50 (MDA-MB-435; [1]) was greater than 100 µM. For the same molecule, the GI50 (SK-MEL-2) was 30.9 µM, the LC50 (SK-MEL-2) was greater than 100 µM and the TGI (SK-MEL-2) was greater than 100 µM. The GI50 (M14) was 2.14 µM, the TGI (M14) was 4.47 µM and the CC50 (M14; [1]) was 9.33 µM. The GI50 (LOX IMVI) was 2.34 µM, the LC50 (LOX IMVI) was 27.5 µM and the TGI (LOX IMVI) was 5.89 µM. The GI50 (SF-295) was 10.7 µM, the LC50 (SF-295) was greater than 100 µM and the TGI (SF-295) was 61.7 µM. For the same molecule, the GI50 (KM12) was 5.25 µM, the LC50 (KM12) was greater than 100 µM and the TGI (KM12) was greater than 100 µM. For the same molecule, the GI50 (HCT-15) was 5.13 µM, the LC50 (HCT-15) was greater than 100 µM and the TGI (HCT-15) was 97.7 µM. It also gave a GI50 (HCT-116) of 3.39 µM, an LC50 (concentration killing 50% of cells vs time zero) (HCT-116) greater than 100 µM and a TGI (HCT-116) of 21.9 µM. For the same molecule, the GI50 (NCI-H460) was 4.27 µM, the LC50 (NCI-H460) was greater than 100 µM and the TGI (NCI-H460) was greater than 100 µM. It also gave a GI50 (NCI-H322M) greater than 100 µM, an LC50 (concentration killing 50% of cells) (NCI-H322M) greater than 100 µM and a TGI (NCI-H322M) greater than 100 µM. The GI50 (NCI-H226) was greater than 100 µM, the LC50 (NCI-H226) was greater than 100 µM and the TGI (NCI-H226) was greater than 100 µM. For the same molecule, the GI50 (NCI-H23) was 47.9 µM, the LC50 (concentration killing 50% of cells) (NCI-H23) was greater than 100 µM and the TGI (NCI-H23) was greater than 100 µM. For the same molecule, the GI50 (HOP-62) was 16.9 µM, the TGI (HOP-62) was greater than 100 µM and the CC50 (HOP-62; [1]) was greater than 100 µM. It also gave a GI50 (SR) of 4.07 µM, an LC50 (concentration giving 50% net cell kill) (SR) greater than 100 µM and a TGI (SR) greater than 100 µM. The GI50 (K562) was 4.57 µM, the LC50 (concentration killing 50% of cells) (K562) was greater than 100 µM and the TGI (K562) was greater than 100 µM. The GI50 (HL-60(TB)) was 12.3 µM, the TGI (HL-60(TB)) was greater than 100 µM and the CC50 (HL-60(TB); [1]) was greater than 100 µM. The GI50 (CCRF-CEM) was 0.76 µM, the TGI (CCRF-CEM) was greater than 100 µM and the CC50 (CCRF-CEM; [1]) was greater than 100 µM. For the same molecule, the GI50 (BT-549) was 5.25 µM, the LC50 (concentration killing 50% of cells present at time zero) (BT-549) was greater than 100 µM and the TGI (BT-549) was greater than 100 µM. For the same molecule, the GI50 (MCF7) was 0.16 µM, the LC50 (concentration giving 50% net cell kill) (MCF7) was greater than 100 µM and the TGI (MCF7) was 11 µM. The GI50 (UO-31) was 4.47 µM, the LC50 (UO-31) was greater than 100 µM and the TGI (UO-31) was greater than 100 µM.
